# Source: ChEMBL document CHEMBL4732237, “Discovery of 4-alkoxy-2-aryl-6,7-dimethoxyquinolines as a new class of topoisomerase I inhibitors endowed with potent in vitro anticancer activity” (2021)
# Tested on: HCT-15
# Assay: Growth inhibition of human HCT-15 cells incubated for 48 hrs by sulforhodamine B assay
# Assay type: functional
# Conditions: not given
# Outline: (§1)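 NCI five-dose screen covering 0.01–100 µM, prepared as 10-fold or ½-log dilutions from DMSO stock. Cells in RPMI 1640 with 5% FBS were exposed for 48 h at 37 °C after 24 h preincubation. Adherent cells were fixed with TCA (final 10%) and suspension cells were settled before fixing. Stain was SRB, read at 515 nm. GI50 = 50% reduction in net protein increase versus control, with Tz taken at drug addition.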
row,Structure (SMILES),GI50 [nM]
1,COc1cc2nc(-c3ccc(C(F)(F)F)cc3)cc(OCCCN3CCC(O)CC3)c2cc1OC,667
2,COc1cc2nc(-c3ccc(Cl)cc3)cc(OCCCN3CCCCC3)c2cc1OC,604

# Tested on: SR
# Assay: Growth inhibition of human SR cells incubated for 48 hrs by sulforhodamine B assay
# Assay type: functional
# Conditions: not given
# Outline: (§2)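 NCI five-dose screen (0.01–100 µM; five concentrations plus control). Cells grown in RPMI 1640/5% FBS/2 mM L-glutamine and preincubated 24 h, with time-zero plates TCA-fixed. Drug exposure 48 h at 37 °C, followed by SRB protein staining and reading at 515 nm. GI50 is the concentration at [(Ti-Tz)/(C-Tz)]×100 = 50.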
row,Structure (SMILES),GI50 [nM]
1,COc1cc2nc(-c3ccc(C(F)(F)F)cc3)cc(OCCCN3CCC(O)CC3)c2cc1OC,274
2,COc1cc2nc(-c3ccc(Cl)cc3)cc(OCCCN3CCCCC3)c2cc1OC,373

# Tested on: U-251
# Assay: Growth inhibition of human U-251 cells at 10 uM incubated for 48 hrs by sulforhodamine B assay relative to control
# Assay type: functional
# Conditions: read-out: GI
# Outline: (§3)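 NCI one-dose screen across a 59-line panel. Cells were grown in RPMI 1640 with 5% FBS and 2 mM L-glutamine, plated and pre-incubated 24 h, then exposed to drug for 48 h at 37 °C, 5% CO2. Adherent cells were fixed with cold TCA (10% final), stained with 0.4% SRB in 1% acetic acid and read at 515 nm. Result is percent growth relative to no-drug control and time-zero cell count.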
row,Structure (SMILES),inhibition of growth at 10 µM [%]
1,COc1cc2nc(-c3ccc(Cl)cc3)cc(OCCCN3CCCCC3)c2cc1OC,62

# Tested on: SK-OV-3
# Assay: Growth inhibition of human SK-OV-3 cells at 10 uM incubated for 48 hrs by sulforhodamine B assay relative to control
# Assay type: functional
# Conditions: read-out: GI
# Outline: (§4)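 NCI one-dose screen. Cells grown in RPMI 1640 with 5% FBS and 2 mM L-glutamine, plated and incubated 24 h at 37 °C, 5% CO2. DMSO-dissolved drug added, then 48 h further incubation. Adherent cells fixed with cold TCA, suspension cells fixed after settling. Stained with 0.4% SRB, absorbance read at 515 nm. Reported as percent growth relative to no-drug control and time-zero cell number.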
row,Structure (SMILES),inhibition of growth at 10 µM [%]
1,COc1cc2nc(-c3ccc(Cl)cc3)cc(OCCCN3CCCCC3)c2cc1OC,62

# Tested on: MDA-MB-435
# Assay: Growth inhibition of human MDA-MB-435 cells incubated for 48 hrs by sulforhodamine B assay
# Assay type: functional
# Conditions: not given
# Outline: as §1
row,Structure (SMILES),GI50 [nM]
1,COc1cc2nc(-c3ccc(C(F)(F)F)cc3)cc(OCCCN3CCC(O)CC3)c2cc1OC,2760
2,COc1cc2nc(-c3ccc(Cl)cc3)cc(OCCCN3CCCCC3)c2cc1OC,2440

# Tested on: IGROV-1
# Assay: Growth inhibition of human IGROV-1 cells at 10 uM incubated for 48 hrs by sulforhodamine B assay relative to control
# Assay type: functional
# Conditions: read-out: GI
# Outline: (§5)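 NCI-60 single-dose screen. Cells were grown in RPMI 1640 with 5% FBS and 2 mM L-glutamine and plated 24 h before drug addition. Compound was added at one concentration in DMSO-derived medium and incubated for 48 h at 37 °C in 5% CO2. Read-out was SRB protein stain at 515 nm. Result is percent growth versus the no-drug control and the time-zero cell count; values below 0 indicate lethality.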
row,Structure (SMILES),inhibition of growth at 10 µM [%]
1,COc1cc2nc(-c3ccc(Cl)cc3)cc(OCCCN3CCCCC3)c2cc1OC,62

# Tested on: M14
# Assay: Growth inhibition of human M14 cells at 10 uM incubated for 48 hrs by sulforhodamine B assay relative to control
# Assay type: functional
# Conditions: read-out: GI
# Outline: as §5
row,Structure (SMILES),inhibition of growth at 10 µM [%]
1,COc1cc2nc(-c3ccc(Cl)cc3)cc(OCCCN3CCCCC3)c2cc1OC,62

# Tested on: MCF7
# Assay: Growth inhibition of human MCF7 cells at 10 uM incubated for 48 hrs by sulforhodamine B assay relative to control
# Assay type: functional
# Conditions: read-out: GI
# Outline: as §5
row,Structure (SMILES),inhibition of growth at 10 µM [%]
1,COc1cc2nc(-c3ccc(Cl)cc3)cc(OCCCN3CCCCC3)c2cc1OC,62

# Biological target: T1, DNA topoisomerase 1 (Homo sapiens) (UniProt P11387)
# T1 sequence (whole entry): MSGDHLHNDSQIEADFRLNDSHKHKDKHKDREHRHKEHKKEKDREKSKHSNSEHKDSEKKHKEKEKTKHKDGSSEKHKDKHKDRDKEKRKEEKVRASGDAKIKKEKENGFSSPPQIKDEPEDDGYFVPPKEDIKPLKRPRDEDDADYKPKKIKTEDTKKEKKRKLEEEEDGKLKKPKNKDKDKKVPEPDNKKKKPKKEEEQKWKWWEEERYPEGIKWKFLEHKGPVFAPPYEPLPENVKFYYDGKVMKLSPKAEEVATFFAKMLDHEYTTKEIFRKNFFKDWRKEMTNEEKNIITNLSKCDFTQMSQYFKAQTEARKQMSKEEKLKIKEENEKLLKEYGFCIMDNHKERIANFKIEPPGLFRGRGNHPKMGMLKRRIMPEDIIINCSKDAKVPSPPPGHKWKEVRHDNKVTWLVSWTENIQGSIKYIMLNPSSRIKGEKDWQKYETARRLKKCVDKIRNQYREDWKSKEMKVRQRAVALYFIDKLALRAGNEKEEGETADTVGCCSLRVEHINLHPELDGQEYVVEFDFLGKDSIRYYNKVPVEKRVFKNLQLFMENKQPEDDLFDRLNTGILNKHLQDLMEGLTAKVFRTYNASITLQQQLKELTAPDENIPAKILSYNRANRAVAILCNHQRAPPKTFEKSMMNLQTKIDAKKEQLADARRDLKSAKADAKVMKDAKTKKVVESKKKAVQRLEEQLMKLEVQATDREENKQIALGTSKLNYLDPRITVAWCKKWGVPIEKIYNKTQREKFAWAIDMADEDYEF
# Assay: Inhibition of recombinant human TOPO1 assessed as TOP1-DNA cleavage complexes at 1 uM using 3'-[32-P]-117 labeled bp DNA as substrate incubated for 30 mins by SDS-PAGE analysis relative to control
# Conditions: not given
row,Structure (SMILES),inhibition [%]
1,COc1cc2nc(-c3ccc(C(F)(F)F)cc3)cc(OCCCN3CCC(O)CC3)c2cc1OC,0
2,COc1cc2nc(-c3ccc(Cl)cc3)cc(OCCCN3CCCCC3)c2cc1OC,20

# Tested on: MDA-MB-231
# Assay: Growth inhibition of human MDA-MB-231 cells at 10 uM incubated for 48 hrs by sulforhodamine B assay relative to control
# Assay type: functional
# Conditions: read-out: GI
# Outline: as §5
row,Structure (SMILES),inhibition of growth at 10 µM [%]
1,COc1cc2nc(-c3ccc(Cl)cc3)cc(OCCCN3CCCCC3)c2cc1OC,62

# Tested on: COLO 205
# Assay: Growth inhibition of human COLO 205 cells at 10 uM incubated for 48 hrs by sulforhodamine B assay relative to control
# Assay type: functional
# Conditions: read-out: GI
# Outline: as §5
row,Structure (SMILES),inhibition of growth at 10 µM [%]
1,COc1cc2nc(-c3ccc(Cl)cc3)cc(OCCCN3CCCCC3)c2cc1OC,62

# Tested on: MOLT-4
# Assay: Growth inhibition of human MOLT-4 cells at 10 uM incubated for 48 hrs by sulforhodamine B assay relative to control
# Assay type: functional
# Conditions: read-out: GI
# Outline: as §4
row,Structure (SMILES),inhibition of growth at 10 µM [%]
1,COc1cc2nc(-c3ccc(Cl)cc3)cc(OCCCN3CCCCC3)c2cc1OC,62

# Tested on: SF-295
# Assay: Growth inhibition of human SF-295 cells at 10 uM incubated for 48 hrs by sulforhodamine B assay relative to control
# Assay type: functional
# Conditions: read-out: GI
# Outline: as §4
row,Structure (SMILES),inhibition of growth at 10 µM [%]
1,COc1cc2nc(-c3ccc(Cl)cc3)cc(OCCCN3CCCCC3)c2cc1OC,62

# Tested on: NCI-H226
# Assay: Growth inhibition of human NCI-H226 cells at 10 uM incubated for 48 hrs by sulforhodamine B assay relative to control
# Assay type: functional
# Conditions: read-out: GI
# Outline: as §4
row,Structure (SMILES),inhibition of growth at 10 µM [%]
1,COc1cc2nc(-c3ccc(Cl)cc3)cc(OCCCN3CCCCC3)c2cc1OC,62

# Tested on: NCI-H522
# Assay: Growth inhibition of human NCI-H522 cells incubated for 48 hrs by sulforhodamine B assay
# Assay type: functional
# Conditions: not given
# Outline: as §2
row,Structure (SMILES),GI50 [nM]
1,COc1cc2nc(-c3ccc(C(F)(F)F)cc3)cc(OCCCN3CCC(O)CC3)c2cc1OC,4150
2,COc1cc2nc(-c3ccc(Cl)cc3)cc(OCCCN3CCCCC3)c2cc1OC,3280

# Tested on: K562
# Assay: Growth inhibition of human K562 cells incubated for 48 hrs by sulforhodamine B assay
# Assay type: functional
# Conditions: not given
# Outline: as §1
row,Structure (SMILES),GI50 [nM]
1,COc1cc2nc(-c3ccc(C(F)(F)F)cc3)cc(OCCCN3CCC(O)CC3)c2cc1OC,1790
2,COc1cc2nc(-c3ccc(Cl)cc3)cc(OCCCN3CCCCC3)c2cc1OC,1220

# Tested on: UO-31
# Assay: Growth inhibition of human UO-31 cells at 10 uM incubated for 48 hrs by sulforhodamine B assay relative to control
# Assay type: functional
# Conditions: read-out: GI
# Outline: as §3
row,Structure (SMILES),inhibition of growth at 10 µM [%]
1,COc1cc2nc(-c3ccc(Cl)cc3)cc(OCCCN3CCCCC3)c2cc1OC,62

# Tested on: A498
# Assay: Growth inhibition of human A498 cells at 10 uM incubated for 48 hrs by sulforhodamine B assay relative to control
# Assay type: functional
# Conditions: read-out: GI
# Outline: as §3
row,Structure (SMILES),inhibition of growth at 10 µM [%]
1,COc1cc2nc(-c3ccc(Cl)cc3)cc(OCCCN3CCCCC3)c2cc1OC,62

# Tested on: HOP-62
# Assay: Growth inhibition of human HOP-62 cells incubated for 48 hrs by sulforhodamine B assay
# Assay type: functional
# Conditions: not given
# Outline: as §1
row,Structure (SMILES),GI50 [nM]
1,COc1cc2nc(-c3ccc(C(F)(F)F)cc3)cc(OCCCN3CCC(O)CC3)c2cc1OC,1800
2,COc1cc2nc(-c3ccc(Cl)cc3)cc(OCCCN3CCCCC3)c2cc1OC,2370

# Tested on: RXF 393
# Assay: Growth inhibition of human RXF 393 cells at 10 uM incubated for 48 hrs by sulforhodamine B assay relative to control
# Assay type: functional
# Conditions: read-out: GI
# Outline: as §4
row,Structure (SMILES),inhibition of growth at 10 µM [%]
1,COc1cc2nc(-c3ccc(Cl)cc3)cc(OCCCN3CCCCC3)c2cc1OC,62

# Tested on: NCI-H23
# Assay: Growth inhibition of human NCI-H23 cells incubated for 48 hrs by sulforhodamine B assay
# Assay type: functional
# Conditions: not given
# Outline: as §2
row,Structure (SMILES),GI50 [nM]
1,COc1cc2nc(-c3ccc(C(F)(F)F)cc3)cc(OCCCN3CCC(O)CC3)c2cc1OC,6160
2,COc1cc2nc(-c3ccc(Cl)cc3)cc(OCCCN3CCCCC3)c2cc1OC,2950

# Tested on: SK-MEL-2
# Assay: Growth inhibition of human SK-MEL-2 cells incubated for 48 hrs by sulforhodamine B assay
# Assay type: functional
# Conditions: not given
# Outline: as §2
row,Structure (SMILES),GI50 [nM]
1,COc1cc2nc(-c3ccc(C(F)(F)F)cc3)cc(OCCCN3CCC(O)CC3)c2cc1OC,3850
2,COc1cc2nc(-c3ccc(Cl)cc3)cc(OCCCN3CCCCC3)c2cc1OC,2750

# Tested on: MCF7
# Assay: Growth inhibition of human MCF7 cells incubated for 48 hrs by sulforhodamine B assay
# Assay type: functional
# Conditions: not given
# Outline: as §1
row,Structure (SMILES),GI50 [nM]
1,COc1cc2nc(-c3ccc(C(F)(F)F)cc3)cc(OCCCN3CCC(O)CC3)c2cc1OC,2570
2,COc1cc2nc(-c3ccc(Cl)cc3)cc(OCCCN3CCCCC3)c2cc1OC,1560
